From PubChem
Pf Dd2 inh: blocks growth of Plasmodium falciparum Dd2 parasites; AID 1159554; hit rate 2.3% among 94,000; P. falciparum Dd2 growth, SYBR Green, 72 h; stronger effect = lower value; activity change, % at 10 µM; in the data active = activity change below about -80%; inconclusive = no clear call, values can overlap the other calls
Tcruzi prolif: inhibitors of T. cruzi proliferation. T. cruzi beta-gal in NIH3T3, GalScreen luminescence, 90 h. hit rate 5.9% among 77,000. inhibition, % at 8.34 µM. AID 624255;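 active = mean inhibition above about 93%, with at least 55% of replicates each passing it, limit read from the data, passing the limit was not always enough; inconclusive = only one of those two conditions holds; inactive = neither condition holds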
IDH1 mut inh: inhibitors of human IDH1 R132H. IDH1 R132H reductase, diaphorase/resazurin fluorescence, 60 min. inhibition, % at 10 µM. O75874. hit rate 0.18% among 70,000; in the data active = inhibition above about 34%; inconclusive = no clear call, values can overlap the other calls; inactive = below about 11%
KDM4C inh: KDM4C (human) demethylase inhibition; inhibition, % at 12.5 µM; GST-KDM4C 2-372, H3K9me3 peptide, LANCE TR-FRET; hit rate 0.15% among 96,000;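 active = mean replicate inhibition above about 25%, with at least 55% of replicates also reaching it, limit read from the data, passing the limit was not always enough; inconclusive = only one of those two conditions met; inactive = neither condition met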
Target sequence (Q9H3R0 2-372 limits assumed): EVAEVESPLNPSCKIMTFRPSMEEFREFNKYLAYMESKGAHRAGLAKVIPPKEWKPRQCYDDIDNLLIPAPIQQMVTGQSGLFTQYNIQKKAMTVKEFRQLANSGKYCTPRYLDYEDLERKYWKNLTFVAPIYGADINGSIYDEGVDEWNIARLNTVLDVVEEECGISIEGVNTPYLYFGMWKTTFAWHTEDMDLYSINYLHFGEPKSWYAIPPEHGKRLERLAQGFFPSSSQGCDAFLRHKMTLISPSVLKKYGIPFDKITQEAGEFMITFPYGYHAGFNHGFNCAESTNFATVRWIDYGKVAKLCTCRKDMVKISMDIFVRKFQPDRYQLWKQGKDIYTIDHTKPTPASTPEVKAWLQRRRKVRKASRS
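material = GST-tagged GASC-1 (JMJD2C) catalytic fragment, aa 2-372 | amount = enzyme final amount 10 nM | medium = HEPES buffer, pH 7.5, plus ascorbate | also added = H3K9me3 peptide substrate, Fe(II), 2-oxoglutarate | dosing = single dose | times = 30 min demethylation and 1 h detection at room temperature | detection = LANCE TR-FRET | read-out basis = Fall in 671/618 emission ratio as inhibition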
Each line names hits and unclear results; the compound was inactive in the other large screens; ! = not confirmed by another sample. Compounds with a hit are over-represented: about 5.8% of the library has one in this group of screens.

COc1ccc2c3c([nH]c2c1)[C@H](CO)N(C(=O)Nc1ccc(F)cc1)CC31CCN(S(=O)(=O)c2ccc(C)cc2)CC1	Pf Dd2 inh -82 (no result: Tcruzi prolif, IDH1 mut inh)
COc1ccc2c3c([nH]c2c1)[C@@H](CO)N(C(=O)Nc1ccc(F)cc1)CC31CN(Cc2cc(F)ccc2F)C1	Pf Dd2 inh -87 (no result: Tcruzi prolif, IDH1 mut inh)
C[C@H]1CN([C@@H](C)CO)C(=O)c2cccc(NC(=O)c3ccc(-c4nccs4)cc3)c2O[C@@H]1CN(C)Cc1ccc(C(=O)Nc2ccccc2N)cc1	Pf Dd2 inh -90, Tcruzi prolif 104 (no result: IDH1 mut inh)
C[C@@H]1CN([C@H](C)CO)C(=O)c2cccc(NC(=O)Nc3ccccc3)c2O[C@@H]1CN(C)Cc1ccc(C(=O)O)cc1	none (no result: Tcruzi prolif, IDH1 mut inh)
COc1ccc(S(=O)(=O)N(C)C[C@H]2OCCCC[C@H](C)Oc3ccc(NC(=O)c4ccccc4)cc3C(=O)N([C@@H](C)CO)C[C@H]2C)cc1	Pf Dd2 inh -84.8
COc1ccc(CN(C)C[C@H]2Oc3c(NC(=O)Nc4ccc(OC)cc4)cccc3C(=O)N([C@@H](C)CO)C[C@H]2C)cc1	none
CN(C)C(=O)c1ccc(-c2ccc3c(c2)[C@@H]2[C@@H](CCN2C(=O)C2CCCC2)[C@H](CO)N3C)cc1	none (no result: Tcruzi prolif, IDH1 mut inh)
COc1ccccc1S(=O)(=O)N(C)C[C@@H]1Oc2cc(C#CCC3CCCC3)ccc2S(=O)(=O)N([C@H](C)CO)C[C@@H]1C	none (no result: Tcruzi prolif)
CCCC(=O)N1CC2(CCN(C(=O)C3CCC3)CC2)c2c(n(C)c3cc(OC)ccc23)[C@@H]1CO	none (no result: Tcruzi prolif, IDH1 mut inh)
CC(C)NC(=O)N1Cc2cc(C(=O)NCC(F)(F)F)nc(-c3cccc(-c4cc5ccccc5o4)c3)c2[C@H]1CCO	Pf Dd2 inh -86 (no result: Tcruzi prolif, IDH1 mut inh)
C[C@@H]1CN([C@@H](C)CO)C(=O)c2c(c3ccccc3n2C)-c2ccccc2CO[C@H]1CN(C)C(=O)Nc1cccc(Cl)c1Cl	Pf Dd2 inh -94.1 (no result: Tcruzi prolif, IDH1 mut inh)
C[C@@H]1CN([C@H](C)CO)C(=O)c2cccc(NC(=O)CCCCCC(=O)Nc3ccccc3N)c2O[C@H]1CN(C)S(=O)(=O)c1cccs1	none (no result: Tcruzi prolif)
C[C@@H]1CN([C@@H](C)CO)C(=O)Cc2cc(NC(=O)Nc3ccccc3)ccc2O[C@H]1CN(C)Cc1ccc(Oc2ccccc2)cc1	Pf Dd2 inh -87
CC(C)NC(=O)Nc1cccc2c1O[C@@H](CN(C)CC1CCCCC1)[C@H](C)CN([C@@H](C)CO)C2=O	Pf Dd2 inh -81 (no result: Tcruzi prolif)
COc1ccc(-c2ccccc2[C@H]2[C@@H](C#N)N(C(=O)C3CCCC3)[C@@H]2CO)cc1	Pf Dd2 inh -97.6 (no result: Tcruzi prolif, IDH1 mut inh)
C[C@@H]1CN([C@H](C)CO)C(=O)c2cc(NC(=O)Nc3ccc(F)cc3)ccc2O[C@@H](C)CCCCO[C@@H]1CN(C)C(=O)C1CCCCC1	Pf Dd2 inh -92 (no result: IDH1 mut inh)
CN(C)c1ccc2c(c1)[C@H]1C[C@H](CC(=O)NC3CCCC3)O[C@H](CO)[C@H]1O2	none
O=C(Nc1ccccc1)N1CCCCN2[C@@H](CO)[C@H](c3ccc(C#Cc4cccnc4)cc3)[C@@H]2C1	Pf Dd2 inh -83 (no result: IDH1 mut inh)
CNC(=S)NCc1sc2ccccc2c1C	none (no result: Pf Dd2 inh, Tcruzi prolif, KDM4C inh)
Cc1ccc(S(=O)(=O)N(C)C[C@@H]2Oc3cc(C#Cc4ccncc4)ccc3S(=O)(=O)N([C@@H](C)CO)C[C@@H]2C)cc1	Pf Dd2 inh -85
Cc1ccc(S(=O)(=O)N(C)C[C@@H]2OCc3ccccc3-c3c(n(C)c4ccccc34)C(=O)N([C@@H](C)CO)C[C@H]2C)cc1	Pf Dd2 inh -81 (no result: IDH1 mut inh)
C[C@@H]1CN([C@@H](C)CO)C(=O)c2cc(NC(=O)Nc3ccc4c(c3)OCO4)ccc2O[C@@H](C)CCCCO[C@H]1CN(C)Cc1ccc2c(c1)OCO2	none (no result: IDH1 mut inh)
COc1cccc(C#Cc2cnc3c(c2)C(=O)N([C@@H](C)CO)C[C@H](C)[C@H](CN(C)C(=O)C2CCCCC2)O3)c1	Pf Dd2 inh -83 (no result: IDH1 mut inh)
C[C@H](CO)N1C[C@H](C)[C@@H](CN(C)C(=O)c2ccccn2)Oc2ncc(Br)cc2C1=O	KDM4C inh 26 (no result: Tcruzi prolif)
C[C@H]1CN([C@@H](C)CO)C(=O)c2cc(-c3cccc(F)c3)cnc2O[C@H]1CN(C)C(=O)Nc1cc(F)ccc1F	none
CC(C)(C)C(=O)COc1cccc(NC(=O)c2ccc([N+](=O)[O-])cc2)c1	none (no result: Pf Dd2 inh, Tcruzi prolif, KDM4C inh)
N#Cc1cccc(-c2ccc3c(c2)[C@H]2[C@H](CCN2Cc2ccncc2)[C@@H](CO)N3)c1	Pf Dd2 inh -89 (no result: Tcruzi prolif, IDH1 mut inh)
COc1ccc(S(=O)(=O)N(C)C[C@@H]2Oc3cc(C#CC4CCCCC4)ccc3S(=O)(=O)N([C@H](C)CO)C[C@@H]2C)cc1	none (no result: IDH1 mut inh)
N#C[C@H]1[C@H](c2ccc(-c3cccc(F)c3)cc2)[C@H](CO)N1C(=O)c1cccnc1	Pf Dd2 inh -91.0 (no result: IDH1 mut inh)
COc1ccc2c3c(n(C)c2c1)[C@H](CO)N(C(=O)C1CC1)CC31CCN(C)CC1	Pf Dd2 inh -86 (no result: Tcruzi prolif, IDH1 mut inh)
C[C@H](CO)N1C[C@H](C)[C@H](CN(C)C(=O)Nc2cccc(Cl)c2Cl)OCc2ccccc2-c2c(n(C)c3ccccc23)C1=O	none (no result: Tcruzi prolif, IDH1 mut inh)
CO[C@H]1CN(C)C(=O)c2cc(NC(=O)c3ccccc3F)ccc2OC[C@H](C)N(C(=O)c2ccccc2F)C[C@H]1C	Pf Dd2 inh -87
CO[C@H]1CN(C)C(=O)c2ccc(NC(=O)CC(F)(F)F)cc2OC[C@@H](C)N(CC2CC2)C[C@H]1C	Pf Dd2 inh -85.7 (no result: Tcruzi prolif, IDH1 mut inh)
COc1ccccc1S(=O)(=O)N(C)C[C@@H]1Oc2cc(C#CCC(C)C)ccc2S(=O)(=O)N([C@H](C)CO)C[C@@H]1C	Pf Dd2 inh -85.1!
CC(C)CC#Cc1ccc2c(c1)O[C@H](CN(C)C(=O)Nc1ccccc1F)[C@H](C)CN([C@H](C)CO)S2(=O)=O	none
C[C@H](CO)N1C[C@H](C)[C@H](CN(C)Cc2ccc(C(=O)Nc3ccccc3N)cc2)Oc2c(NC(=O)Nc3ccc4c(c3)OCO4)cccc2C1=O	none
Cc1cccc(-c2ccc([C@H]3[C@H]4CN(S(=O)(=O)c5cccc(C)c5)CCCCN4[C@H]3CO)cc2)c1	Pf Dd2 inh -86 (no result: IDH1 mut inh)
Cc1cc(N2CC(C)CC(C)C2)nc2ccc(NC(=O)CCC(=O)Nc3ccc(F)cc3Cl)cc12 (configuration not stated)	none (no result: Pf Dd2 inh, Tcruzi prolif, KDM4C inh)
O=C(C1CCC1)N1CC2(C1)[C@H](c1ccccc1)[C@@H](CO)N2Cc1ccc(Cl)cc1	none (no result: Tcruzi prolif, IDH1 mut inh)
O=C(Nc1cccc(F)c1)N1CCCCN2[C@H](CO)[C@H](c3ccc(C#Cc4ccccc4)cc3)[C@@H]2C1	Pf Dd2 inh -82 (no result: IDH1 mut inh)
COc1ccc(NC(=O)Nc2ccc3c(c2)[C@H]2C[C@H](CC(=O)NCc4ccc5c(c4)OCO5)O[C@@H](CO)[C@H]2O3)cc1	none
COc1ccc(S(=O)(=O)Nc2ccc3c(c2)CC(=O)N([C@H](C)CO)C[C@H](C)[C@H](CN(C)S(=O)(=O)c2ccc(C)cc2)O3)cc1	Pf Dd2 inh -86.3
C[C@@H]1CN([C@H](C)CO)S(=O)(=O)c2ccc(Br)cc2O[C@H]1CN(C)Cc1ccncc1	IDH1 mut inh 42.0
